ChEMBL document CHEMBL2346615, “Design, synthesis, and molecular modelling of pyridazinone and phthalazinone derivatives as protein kinases inhibitors” (Bioorg Med Chem Lett, 2013)

Legend:
[1] = target: Cyclin-dependent kinase 5/CDK5 activator 1 (Homo sapiens, UniProt Q00535); experiment: Inhibition of human recombinant CDK5/p25 after 30 mins by scintillation counting analysis in presence of [gamma-33P]ATP; format: protein-complex assay
[2] = target: T1, Casein kinase I isoform alpha (Sus scrofa, UniProt O19175); experiment: Inhibition of pig brain CK1 using RRKHAAIGpSAYSITA as substrate after 30 mins by scintillation counting analysis in presence of [gamma-33P]ATP
T1 sequence (O19175 whole entry): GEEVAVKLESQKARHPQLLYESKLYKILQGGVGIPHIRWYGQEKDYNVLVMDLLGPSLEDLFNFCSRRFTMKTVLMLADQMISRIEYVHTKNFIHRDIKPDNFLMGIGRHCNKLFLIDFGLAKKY

[3] = target: Dual specificity tyrosine-phosphorylation-regulated kinase 1A (Rattus norvegicus, UniProt Q63470); experiment: Inhibition of rat recombinant DYRK1A expressed in Escherichia coli using myelin basic protein as substrate after 30 mins by scintillation counting analysis in presence of [gamma-33P]ATP
[4] = target: Glycogen synthase kinase-3 (Sus scrofa, UniProt B2LUN4+I6LNT8); experiment: Inhibition of pig brain GSK-3alpka/beta using YRRAAVPPSPSLSRHSSPHQSpEDEEE as substrate after 30 mins by scintillation counting analysis in presence of [gamma-33P]ATP
OVCAR-8 = experiment: Cytotoxicity against human OVCAR8 cells after 48 hrs by MTT assay; format: functional, cell-based; settings: OVCAR-8, 48 h
Outline: (§1)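 Run in triplicate, with the mean reported; the IC50 for each cell line comes from non-linear regression with a 95% confidence interval.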

HCT-116 = experiment: Cytotoxicity against human HCT116 cells after 48 hrs by MTT assay; format: functional, cell-based; settings: HCT-116, 48 h; outline: as §1
HL-60 = experiment: Cytotoxicity against human HL60 cells after 48 hrs by MTT assay; format: functional, cell-based; settings: HL-60, 48 h; outline: as §1
SF-295 = experiment: Cytotoxicity against human SF295 cells after 48 hrs by MTT assay; format: functional, cell-based; settings: SF-295, 48 h; outline: as §1

Chain of Cyclin-dependent kinase 5/CDK5 activator 1 (Q00535 whole entry, canonical isoform): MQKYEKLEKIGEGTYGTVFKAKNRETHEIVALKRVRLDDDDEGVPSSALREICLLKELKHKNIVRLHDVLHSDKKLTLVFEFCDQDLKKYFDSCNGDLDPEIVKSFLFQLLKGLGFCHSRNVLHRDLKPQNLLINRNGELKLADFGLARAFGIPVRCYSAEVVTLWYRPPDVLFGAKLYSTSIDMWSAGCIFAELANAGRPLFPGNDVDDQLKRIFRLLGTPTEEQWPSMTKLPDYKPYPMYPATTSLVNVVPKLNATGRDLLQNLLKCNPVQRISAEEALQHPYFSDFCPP
Chain of Cyclin-dependent kinase 5/CDK5 activator 1 (Q15078 whole entry, further chain, canonical isoform): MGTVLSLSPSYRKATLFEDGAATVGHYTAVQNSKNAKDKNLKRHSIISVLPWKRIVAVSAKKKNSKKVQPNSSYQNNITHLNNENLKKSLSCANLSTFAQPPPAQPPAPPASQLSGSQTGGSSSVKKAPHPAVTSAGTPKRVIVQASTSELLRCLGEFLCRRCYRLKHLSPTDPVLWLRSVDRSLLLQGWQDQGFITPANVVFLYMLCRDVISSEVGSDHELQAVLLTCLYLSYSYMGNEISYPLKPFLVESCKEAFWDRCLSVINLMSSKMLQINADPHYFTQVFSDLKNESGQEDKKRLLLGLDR

CC(C)C(=O)Nc1n[nH]c(=O)c2ccccc12
IC50 [1]: > 10 µM | IC50 [2]: > 10 µM | IC50 [3]: > 10 µM | IC50 [4]: > 10 µM

Nc1n[nH]c(=O)c2ccccc12
IC50 [1]: > 10 µM | IC50 (OVCAR-8): 11.8 µM | IC50 (HCT-116): 12.7 µM | IC50 (HL-60): 8.87 µM | IC50 [2]: > 10 µM | IC50 [3]: 4.1 µM | IC50 [4]: > 10 µM | IC50 (SF-295): 6.06 µM

O=C(Nc1n[nH]c(=O)c2ccccc12)c1ccccc1
IC50 [1]: > 10 µM | IC50 [2]: > 10 µM | IC50 [3]: > 10 µM | IC50 [4]: > 10 µM

O=c1cc(-c2ccccc2)c(NCCN2CCCCC2)n[nH]1
IC50 [1]: > 10 µM | IC50 [2]: > 10 µM | IC50 [3]: > 10 µM | IC50 [4]: > 10 µM

CN1CCC(Nc2cc(-c3ccccc3)c(=O)[nH]n2)CC1
IC50 [1]: > 10 µM | IC50 [2]: > 10 µM | IC50 [3]: > 10 µM | IC50 [4]: > 10 µM

CCCNc1n[nH]c(=O)c2ccccc12
IC50 [1]: > 10 µM | IC50 [2]: > 10 µM | IC50 [3]: > 10 µM | IC50 [4]: > 10 µM

O=c1[nH]nc(NCCN2CCCCC2)c2ccccc12
IC50 [1]: > 10 µM | IC50 [2]: > 10 µM | IC50 [3]: > 10 µM | IC50 [4]: > 10 µM

CC(=O)Nc1n[nH]c(=O)cc1-c1ccccc1
IC50 [1]: > 10 µM | IC50 [2]: > 10 µM | IC50 [3]: > 10 µM | IC50 [4]: > 10 µM

Nc1n[nH]c(=O)cc1-c1ccccc1
IC50 [1]: > 10 µM | IC50 [2]: > 10 µM | IC50 [3]: > 10 µM | IC50 [4]: > 10 µM

CC(=O)Nc1cc(-c2ccccc2)c(=O)[nH]n1
IC50 [1]: > 10 µM | IC50 (OVCAR-8): 14 µM | IC50 (HCT-116): 15.4 µM | IC50 (HL-60): 11.6 µM | IC50 [2]: > 10 µM | IC50 [3]: 10 µM | IC50 [4]: 2.2 µM | IC50 (SF-295): 7.66 µM

Nc1cc(-c2ccccc2)c(=O)[nH]n1
IC50 [1]: > 10 µM | IC50 (OVCAR-8): 4.86 µM | IC50 (HCT-116): 4.4 µM | IC50 (HL-60): 3.64 µM | IC50 [2]: > 10 µM | IC50 [3]: 6 µM | IC50 [4]: 8.1 µM | IC50 (SF-295): 5.71 µM

O=C(Nc1cc(-c2ccccc2)c(Cl)nn1)c1ccccc1
IC50 [1]: > 10 µM | IC50 [2]: > 10 µM | IC50 [3]: > 10 µM | IC50 [4]: > 10 µM

O=C(Nc1cc(-c2ccccc2)c(=O)[nH]n1)c1ccccc1
IC50 [1]: > 10 µM | IC50 [2]: > 10 µM | IC50 [3]: > 10 µM | IC50 [4]: > 10 µM

CCCCCC(=O)N(C(=O)CCCCC)c1nnc(Cl)c2ccccc12
IC50 [1]: > 10 µM | IC50 [2]: > 10 µM | IC50 [3]: > 10 µM | IC50 [4]: > 10 µM

O=C(Cc1ccccc1)N(C(=O)Cc1ccccc1)c1nnc(Cl)c2ccccc12
IC50 [1]: > 10 µM | IC50 [2]: > 10 µM | IC50 [3]: > 10 µM | IC50 [4]: > 10 µM

O=C(Cc1ccccc1)Nc1nnc(Cl)c2ccccc12
IC50 [1]: > 10 µM | IC50 [2]: > 10 µM | IC50 [3]: > 10 µM | IC50 [4]: > 10 µM

CC(=O)N(C(C)=O)c1n[nH]c(=O)c2ccccc12
IC50 [1]: > 10 µM | IC50 [2]: > 10 µM | IC50 [3]: > 10 µM | IC50 [4]: > 10 µM

CC(C)C(=O)N(C(=O)C(C)C)c1n[nH]c(=O)c2ccccc12
IC50 [1]: > 10 µM | IC50 [2]: > 10 µM | IC50 [3]: > 10 µM | IC50 [4]: > 10 µM

O=C(Cc1ccccc1)Nc1n[nH]c(=O)c2ccccc12
IC50 [1]: > 10 µM | IC50 [2]: > 10 µM | IC50 [3]: > 10 µM | IC50 [4]: > 10 µM

CC(=O)Nc1n[nH]c(=O)c2ccccc12
IC50 [1]: > 10 µM | IC50 [2]: > 10 µM | IC50 [3]: > 10 µM | IC50 [4]: > 10 µM

O=c1[nH]nc(NCc2ccccc2)cc1-c1ccccc1
IC50 [1]: > 10 µM | IC50 [2]: > 10 µM | IC50 [3]: > 10 µM | IC50 [4]: > 10 µM

O=c1cc(-c2ccccc2)c(NCc2ccccc2)n[nH]1
IC50 [1]: > 10 µM | IC50 [2]: > 10 µM | IC50 [3]: > 10 µM | IC50 [4]: > 10 µM

CCCNc1cc(-c2ccccc2)c(=O)[nH]n1
IC50 [1]: > 10 µM | IC50 [2]: > 10 µM | IC50 [3]: > 10 µM | IC50 [4]: > 10 µM

CCCNc1n[nH]c(=O)cc1-c1ccccc1
IC50 [1]: > 10 µM | IC50 [2]: > 10 µM | IC50 [3]: > 10 µM | IC50 [4]: > 10 µM

O=c1[nH]nc(NCCN2CCCCC2)cc1-c1ccccc1
IC50 [1]: > 10 µM | IC50 [2]: > 10 µM | IC50 [3]: > 10 µM | IC50 [4]: > 10 µM
